# This is a sample that favours compounds with a hit; in the whole collection about 5.9% have one here.
# T cruzi growth-1: inhibitors of T. cruzi proliferation; T. cruzi beta-gal in NIH3T3, GalScreen luminescence, 90 h; inhibition, % at 8.34 µM; 77,000 tested, 5.9% active; AID 624255;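 active = mean inhibition above about 93%, with at least 55% of replicates each passing it, limit read from the data, passing the limit was not always enough; inconclusive = only one of those two conditions holds; inactive = neither condition holds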
# Pf Dd2 inh: P. falciparum Dd2 growth inhibition; 94,000 tested, 2.3% active; activity change, % at 10 µM; SYBR Green, 72 h; active compounds read low; AID 1159554; in the data active = activity change below about -80%; inconclusive = no clear call, values can overlap the other calls
# IDH1 mut inh: blocks human IDH1 R132H reductase activity | diaphorase/resazurin fluorescence, 60 min | AID 624101 | inhibition, % at 10 µM | O75874 | 70,000 tested, 0.18% active; in the data active = inhibition above about 34%; inconclusive = no clear call, values can overlap the other calls; inactive = below about 11%
# Target sequence (O75874 whole entry R132H): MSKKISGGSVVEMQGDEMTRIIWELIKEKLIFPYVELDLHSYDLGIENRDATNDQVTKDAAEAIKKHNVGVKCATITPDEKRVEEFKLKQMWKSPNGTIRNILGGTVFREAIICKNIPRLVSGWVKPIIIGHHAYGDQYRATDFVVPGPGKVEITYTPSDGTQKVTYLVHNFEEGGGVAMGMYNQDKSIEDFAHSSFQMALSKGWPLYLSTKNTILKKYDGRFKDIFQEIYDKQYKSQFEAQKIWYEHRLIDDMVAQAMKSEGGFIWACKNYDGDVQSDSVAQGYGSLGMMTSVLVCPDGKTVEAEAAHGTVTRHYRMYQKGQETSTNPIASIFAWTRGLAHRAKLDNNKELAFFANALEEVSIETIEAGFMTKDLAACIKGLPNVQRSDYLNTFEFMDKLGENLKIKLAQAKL
# KDM4C inh: KDM4C (human) demethylase inhibition; GST-KDM4C 2-372, H3K9me3 peptide, LANCE TR-FRET; 96,000 tested, 0.15% active; Q9H3R0; inhibition, % at 12.5 µM;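 active = mean replicate inhibition above about 25%, with at least 55% of replicates also reaching it, limit read from the data, passing the limit was not always enough; inconclusive = only one of those two conditions met; inactive = neither condition met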
#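 Material: GST-tagged GASC-1 (JMJD2C) catalytic fragment, aa 2-372 / Quantity: enzyme final amount 10 nM / Medium: HEPES buffer, pH 7.5, plus ascorbate / Doses: one test concentration per compound / Incubation: 30 min reaction, 60 min detection, RT / Measured by: LANCE TR-FRET / Read-out: inhibition from TR-FRET ratio decrease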
# T cruzi growth-2: inhibitors of T. cruzi proliferation; 5,600 tested, 72% active; AID 651739; inhibition, % at 8.35 µM; T. cruzi beta-gal in NIH3T3, GalScreen luminescence, 90 h; shares compounds with T cruzi growth-1;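 active = mean replicate inhibition above about 95% and at least 55% of replicates individually reaching it, limit read from the data; inconclusive = only one of the two criteria is met; inactive = neither criterion is met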
# T cruzi growth-3: blocks T. cruzi growth in NIH3T3 host cells. shares compounds with T cruzi growth-1. T. cruzi beta-gal in NIH3T3, GalScreen luminescence, 90 h. inhibition, % at 2.09 µM. 5,600 tested, 21% active;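 active = mean inhibition above about 95%, with at least 55% of replicates also reaching it, limit read from the data; inconclusive = meets just one of the two conditions; inactive = meets neither condition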
# 3T3 cytotox: NIH/3T3 (mouse) viability loss. shares compounds with T cruzi growth-1. NIH/3T3 viability, CellTiter-Glo ATP luminescence, 90 h. cytotoxicity (signal decrease), % at 8.35 µM. 5,600 tested, 14% active;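 active = mean signal decrease across replicates above about 35% based on untreated-well scatter, with enough replicates individually passing, limit read from the data; inconclusive = no rule stated though some were filed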
# 3T3 cytotox 2: NIH/3T3 (mouse) viability loss; NIH/3T3 viability, CellTiter-Glo ATP luminescence, 90 h; inhibition, % at 24.9 µM; shares compounds with T cruzi growth-1; 5,600 tested, 56% active;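 active = mean loss of cell viability signal at or above a set limit, and enough replicates individually reaching it; inconclusive = meets only the mean limit or only the replicate share; inactive = meets neither condition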
# Hits are given with their value; i = inactive; ? = inconclusive; nt = no result shown.
SMILES,T cruzi growth-1,Pf Dd2 inh,IDH1 mut inh,KDM4C inh,T cruzi growth-2,T cruzi growth-3,3T3 cytotox,3T3 cytotox 2
COc1ccccc1NC(=O)N1CCCCN2[C@H](CO)[C@H](c3ccc(-c4ccccc4)cc3)[C@H]2C1,108,i,nt,nt,108,i,i,105
CCS(=O)(=O)N1CCCCN2[C@H](C1)[C@H](c1ccc(C#Cc3ccccn3)cc1)[C@@H]2CO,95.8,i,nt,i,i,i,i,i
CC1CCc2c(sc3nnn(CC(=O)Nc4cc(Cl)ccc4Cl)c(=O)c23)C1 (stereo unspecified),nt,nt,i,nt,nt,nt,nt,nt
O=C(CSc1n[nH]c(-c2ccc(Cl)cc2)n1)c1ccc(Br)cc1,nt,nt,i,nt,nt,nt,nt,nt
C[C@@H]1CN([C@H](C)CO)S(=O)(=O)c2ccc(C#Cc3ccc(F)cc3)cc2O[C@@H]1CN(C)C(=O)NC1CCCC1,114,i,i,i,?,i,i,104
C[C@H]1CN([C@@H](C)CO)C(=O)c2cc(C#Cc3ccccc3F)cnc2O[C@@H]1CN(C)C(=O)C1CCC1,97.2,i,i,i,103.7,i,i,45.3
C[C@@H]1CN([C@H](C)CO)C(=O)c2cccc(NC(=O)CCCCCC(=O)Nc3ccccc3N)c2O[C@@H]1CN(C)S(C)(=O)=O,nt,i,nt,i,nt,nt,nt,nt
C[C@H](CO)N1C[C@H](C)[C@H](CN(C)C(=O)CC2CC2)Oc2cc(C#CCN(C)C)ccc2S1(=O)=O,i,i,i,i,nt,nt,nt,nt
C[C@H]1CN([C@@H](C)CO)S(=O)(=O)c2ccc(C#Cc3ccccc3)cc2O[C@H]1CN(C)S(=O)(=O)c1ccccc1F,123,i,i,i,106,?,i,i
Cc1ccccc1S(=O)(=O)N1CC[C@H]2[C@H](CO)Nc3ccc(-c4ccc(C#N)cc4)cc3[C@H]21,115,i,nt,i,107,i,52,69
CN(C)C(=O)C[C@@H]1C[C@H]2c3cc(NS(=O)(=O)c4ccc(F)cc4)ccc3O[C@H]2[C@@H](CO)O1,?,i,i,i,i,i,i,i
COCC(=O)N1CC[C@@H]2[C@H]1c1cc(-c3ccccc3)ccc1N(C)[C@H]2CO,105,i,nt,i,102,i,i,i
COCC#Cc1ccc([C@@H]2[C@@H](CO)N3CCCCN(C(=O)COC)C[C@H]23)cc1,102,i,nt,i,i,i,i,i
N#C[C@H]1[C@@H](c2ccc(C#Cc3cccc(F)c3)cc2)[C@H](CO)N1C(=O)C1CC1,98.1,i,nt,i,99.5,100.4,39.3,95.2
CCNC(=O)[C@H]1[C@H](CO)[C@H]2Cn3c(ccc(C4=CCCCC4)c3=O)[C@H]2N1C(=O)CC1CC1,i,i,nt,i,nt,nt,nt,nt
CN(CC(=O)Nc1ccccc1C#N)S(=O)(=O)c1ccc(Br)cc1,nt,nt,i,nt,nt,nt,nt,nt
C[C@@H]1CCCCO[C@@H](CN(C)S(=O)(=O)c2cn(C)cn2)[C@H](C)CN([C@H](C)CO)C(=O)c2cc(NC(=O)Nc3cccc4ccccc34)ccc2O1,i,i,nt,i,nt,nt,nt,nt
COc1cccc(C#Cc2ccc([C@@H]3[C@H](C#N)N(C(=O)C4CC4)[C@H]3CO)cc2)c1,?,i,nt,i,i,111.6,i,24.8
O=S(=O)(c1ccc(F)cc1)N1C[C@@H]2[C@H](c3ccccc31)[C@H](CO)N2Cc1ccc2c(c1)OCO2,100.8,i,nt,i,106.9,i,i,i
C[C@@H]1CN([C@H](C)CO)C(=O)c2cc(/C=C/c3ccccc3)cnc2O[C@@H]1CN(C)C(=O)Nc1ccccc1F,i,i,i,i,nt,nt,nt,nt
C[C@@H]1CN([C@H](C)CO)C(=O)c2cc(/C=C/c3ccccc3)cnc2O[C@H]1CN(C)S(=O)(=O)c1ccccc1F,109,i,i,i,113,i,i,24
C[C@@H]1CN([C@@H](C)CO)S(=O)(=O)c2ccc(-c3ccncc3)cc2O[C@@H]1CN(C)C(=O)Nc1ccc(C(F)(F)F)cc1,?,i,i,i,108.2,i,i,67.5
C[C@@H]1CN([C@H](C)CO)S(=O)(=O)c2ccc(C3=CCCCC3)cc2O[C@H]1CN(C)C(=O)C1CCCCC1,108.8,i,nt,i,104.6,i,i,104.6
O=C(CSc1nc2ccccc2c(=O)n1CC1CCCO1)c1ccc(Br)cc1 (stereo unspecified),nt,nt,i,nt,nt,nt,nt,nt
CCCNC(=O)C[C@@H]1CC[C@H]2[C@@H](COC[C@H](O)CN2C(=O)Nc2ccccc2OC)O1,i,i,nt,i,nt,nt,nt,nt
SMILES,T cruzi growth-1,Pf Dd2 inh,IDH1 mut inh,KDM4C inh,T cruzi growth-2,T cruzi growth-3,3T3 cytotox,3T3 cytotox 2
COc1ccc(S(=O)(=O)Nc2ccc3c(c2)C(=O)N([C@H](C)CO)C[C@H](C)[C@H](CN(C)S(=O)(=O)c2cccs2)OCCCC[C@H](C)O3)cc1,?,i,nt,i,106.1,i,i,i
Cc1ccc(S(=O)(=O)Nc2ccc3c(c2)C(=O)N([C@H](C)CO)C[C@@H](C)[C@H](CN(C)Cc2ccc(C(F)(F)F)cc2)OCCCC[C@@H](C)O3)cc1,nt,i,nt,i,nt,nt,nt,nt
O=C(N/N=C/c1ccc(C(F)(F)F)cc1)c1ccccc1O,nt,nt,i,nt,nt,nt,nt,nt
CC(C)NC(=O)Nc1ccc2c(c1)C(=O)N([C@H](C)CO)C[C@H](C)[C@H](CN(C)C(=O)Nc1cccc3ccccc13)OCCCC[C@@H](C)O2,i,i,i,i,nt,nt,nt,nt
C[C@@H]1CN([C@@H](C)CO)C(=O)c2cc(C#Cc3cccc(F)c3)cnc2O[C@H]1CN(C)C(=O)c1ccccc1F,110,i,i,i,109,i,i,i
C[C@@H]1CCCCO[C@@H](CN(C)S(=O)(=O)c2cccs2)[C@H](C)CN([C@H](C)CO)C(=O)c2cc(NC(=O)Nc3ccccc3)ccc2O1,112,nt,nt,i,108,i,i,i
COc1ccccc1NC(=O)N1CCCCN2[C@@H](CO)[C@@H](c3ccc(-c4ccccc4)cc3)[C@@H]2C1,?,i,nt,nt,104,i,61,104
CCN(C[C@H]1[C@H](c2ccccc2)[C@@H](CO)N1C(C)=O)C(=O)c1cccc(F)c1,103,i,nt,i,i,i,i,i
C[C@H]1CN([C@@H](C)CO)C(=O)c2cc(/C=C/c3ccccc3)cnc2O[C@H]1CN(C)C(=O)Nc1ccccc1F,101,i,i,i,?,i,i,51
Cc1noc(C)c1S(=O)(=O)Nc1ccc2c(c1)CC(=O)N([C@H](C)CO)C[C@H](C)[C@@H](CN(C)Cc1ccc(C(=O)Nc3ccccc3N)cc1)O2,nt,i,i,i,nt,nt,nt,nt
COCC(=O)N1CCCCN2[C@H](C1)[C@H](c1ccc(-c3ccc(OC)cc3)cc1)[C@@H]2CO,i,i,nt,i,nt,nt,nt,nt
Cc1cccc(-c2ccc([C@H]3[C@@H](CO)N4CCCCN(S(=O)(=O)c5cn(C)cn5)C[C@@H]34)cc2)c1,i,i,nt,i,nt,nt,nt,nt
COC(=O)c1ccc(Cl)c(NC(=O)COc2ccc(OC)cc2)c1,nt,nt,i,nt,nt,nt,nt,nt
COc1cccc(S(=O)(=O)N2CCC3(CC2)CN(C(=O)Nc2ccc(F)cc2)[C@@H](CO)c2[nH]c4cc(OC)ccc4c23)c1,nt,i,nt,i,nt,nt,nt,nt
Cc1ccc(S(=O)(=O)N2C[C@@H](O)COC[C@H]3O[C@@H](CC(=O)N[C@H]4CCN(Cc5ccccc5)C4)CC[C@@H]32)cc1,99,i,nt,i,106,i,i,i
O=S(=O)(c1ccccc1)N1CCCCN2[C@H](CO)[C@@H](c3ccc(-c4ccccc4)cc3)[C@@H]2C1,i,i,nt,i,nt,nt,nt,nt

# Screens from PubChem.
